35 compounds from ChEMBL document CHEMBL1777751, “Virtual screening and further development of novel ALK inhibitors” (Bioorg Med Chem, 2011) can be followed below.

Assay [1] deals with T1, ALK tyrosine kinase receptor (Homo sapiens, UniProt Q9UM73). Put plainly: Inhibition of ALK using FL-Peptide 13, 5-FAM-KKSRGDYMTMQIG-CONH2 substrate at 10 uM after 60 mins by mobility shift assay. In a few lines: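 Recombinant ALK at 42 ng/mL, with 1.5 µM fluorescent peptide substrate and ATP. Buffer: 50 mM Hepes pH 7.4, 10 mM MgCl2, 1 mM DTT, 1% protease and 1% phosphatase inhibitor cocktails, 0.01% Brij-35. Compound was added in 5% DMSO. Incubated 60 min at room temperature, then read by mobility shift.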
Target sequence in this assay (Q9UM73 19-1620 limits assumed): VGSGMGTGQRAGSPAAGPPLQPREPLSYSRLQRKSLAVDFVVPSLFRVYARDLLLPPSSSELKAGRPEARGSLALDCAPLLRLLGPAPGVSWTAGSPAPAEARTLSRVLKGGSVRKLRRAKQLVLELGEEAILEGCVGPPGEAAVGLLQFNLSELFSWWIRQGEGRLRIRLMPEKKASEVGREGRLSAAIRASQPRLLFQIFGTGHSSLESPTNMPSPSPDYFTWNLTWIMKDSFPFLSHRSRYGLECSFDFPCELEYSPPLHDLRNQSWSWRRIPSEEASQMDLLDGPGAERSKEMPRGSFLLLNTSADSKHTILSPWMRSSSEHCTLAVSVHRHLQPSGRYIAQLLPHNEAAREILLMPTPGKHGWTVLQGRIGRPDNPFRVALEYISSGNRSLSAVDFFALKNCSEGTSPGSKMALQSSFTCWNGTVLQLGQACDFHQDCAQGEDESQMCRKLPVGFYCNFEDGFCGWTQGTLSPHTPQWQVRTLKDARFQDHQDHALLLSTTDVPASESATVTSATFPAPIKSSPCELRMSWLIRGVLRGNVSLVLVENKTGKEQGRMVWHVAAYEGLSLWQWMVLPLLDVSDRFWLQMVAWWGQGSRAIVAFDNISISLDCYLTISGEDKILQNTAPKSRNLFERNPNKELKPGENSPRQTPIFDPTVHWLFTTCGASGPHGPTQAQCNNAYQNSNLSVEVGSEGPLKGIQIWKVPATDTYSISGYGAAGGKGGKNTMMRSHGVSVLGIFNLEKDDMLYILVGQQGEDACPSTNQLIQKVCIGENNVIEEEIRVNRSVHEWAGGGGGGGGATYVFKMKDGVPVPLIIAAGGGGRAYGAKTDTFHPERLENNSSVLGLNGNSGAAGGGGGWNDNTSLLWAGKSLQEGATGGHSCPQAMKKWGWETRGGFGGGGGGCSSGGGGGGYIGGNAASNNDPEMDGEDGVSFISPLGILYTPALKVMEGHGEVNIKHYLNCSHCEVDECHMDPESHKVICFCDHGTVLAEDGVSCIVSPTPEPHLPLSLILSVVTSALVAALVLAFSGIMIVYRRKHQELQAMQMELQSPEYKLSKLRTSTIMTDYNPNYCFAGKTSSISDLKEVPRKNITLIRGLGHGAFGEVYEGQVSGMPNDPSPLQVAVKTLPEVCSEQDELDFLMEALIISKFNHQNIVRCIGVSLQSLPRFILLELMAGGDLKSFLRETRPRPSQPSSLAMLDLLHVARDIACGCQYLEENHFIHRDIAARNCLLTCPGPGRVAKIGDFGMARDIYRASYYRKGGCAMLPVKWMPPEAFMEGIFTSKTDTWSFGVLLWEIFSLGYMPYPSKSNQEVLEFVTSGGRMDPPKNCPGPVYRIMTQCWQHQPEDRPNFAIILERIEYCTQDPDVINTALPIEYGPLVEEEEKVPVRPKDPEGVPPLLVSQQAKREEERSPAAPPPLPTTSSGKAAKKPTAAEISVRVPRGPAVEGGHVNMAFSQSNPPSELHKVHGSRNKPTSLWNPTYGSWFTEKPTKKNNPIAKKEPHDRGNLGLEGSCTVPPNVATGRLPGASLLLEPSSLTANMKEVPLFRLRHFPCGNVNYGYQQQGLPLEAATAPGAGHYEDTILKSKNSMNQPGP

The target in assay [2] is T1, ALK tyrosine kinase receptor. The experiment in a line: Inhibition of ALK using FL-Peptide 13, 5-FAM-KKSRGDYMTMQIG-CONH2 substrate after 60 mins by mobility shift assay.
Target sequence in this assay (Q9UM73 whole entry): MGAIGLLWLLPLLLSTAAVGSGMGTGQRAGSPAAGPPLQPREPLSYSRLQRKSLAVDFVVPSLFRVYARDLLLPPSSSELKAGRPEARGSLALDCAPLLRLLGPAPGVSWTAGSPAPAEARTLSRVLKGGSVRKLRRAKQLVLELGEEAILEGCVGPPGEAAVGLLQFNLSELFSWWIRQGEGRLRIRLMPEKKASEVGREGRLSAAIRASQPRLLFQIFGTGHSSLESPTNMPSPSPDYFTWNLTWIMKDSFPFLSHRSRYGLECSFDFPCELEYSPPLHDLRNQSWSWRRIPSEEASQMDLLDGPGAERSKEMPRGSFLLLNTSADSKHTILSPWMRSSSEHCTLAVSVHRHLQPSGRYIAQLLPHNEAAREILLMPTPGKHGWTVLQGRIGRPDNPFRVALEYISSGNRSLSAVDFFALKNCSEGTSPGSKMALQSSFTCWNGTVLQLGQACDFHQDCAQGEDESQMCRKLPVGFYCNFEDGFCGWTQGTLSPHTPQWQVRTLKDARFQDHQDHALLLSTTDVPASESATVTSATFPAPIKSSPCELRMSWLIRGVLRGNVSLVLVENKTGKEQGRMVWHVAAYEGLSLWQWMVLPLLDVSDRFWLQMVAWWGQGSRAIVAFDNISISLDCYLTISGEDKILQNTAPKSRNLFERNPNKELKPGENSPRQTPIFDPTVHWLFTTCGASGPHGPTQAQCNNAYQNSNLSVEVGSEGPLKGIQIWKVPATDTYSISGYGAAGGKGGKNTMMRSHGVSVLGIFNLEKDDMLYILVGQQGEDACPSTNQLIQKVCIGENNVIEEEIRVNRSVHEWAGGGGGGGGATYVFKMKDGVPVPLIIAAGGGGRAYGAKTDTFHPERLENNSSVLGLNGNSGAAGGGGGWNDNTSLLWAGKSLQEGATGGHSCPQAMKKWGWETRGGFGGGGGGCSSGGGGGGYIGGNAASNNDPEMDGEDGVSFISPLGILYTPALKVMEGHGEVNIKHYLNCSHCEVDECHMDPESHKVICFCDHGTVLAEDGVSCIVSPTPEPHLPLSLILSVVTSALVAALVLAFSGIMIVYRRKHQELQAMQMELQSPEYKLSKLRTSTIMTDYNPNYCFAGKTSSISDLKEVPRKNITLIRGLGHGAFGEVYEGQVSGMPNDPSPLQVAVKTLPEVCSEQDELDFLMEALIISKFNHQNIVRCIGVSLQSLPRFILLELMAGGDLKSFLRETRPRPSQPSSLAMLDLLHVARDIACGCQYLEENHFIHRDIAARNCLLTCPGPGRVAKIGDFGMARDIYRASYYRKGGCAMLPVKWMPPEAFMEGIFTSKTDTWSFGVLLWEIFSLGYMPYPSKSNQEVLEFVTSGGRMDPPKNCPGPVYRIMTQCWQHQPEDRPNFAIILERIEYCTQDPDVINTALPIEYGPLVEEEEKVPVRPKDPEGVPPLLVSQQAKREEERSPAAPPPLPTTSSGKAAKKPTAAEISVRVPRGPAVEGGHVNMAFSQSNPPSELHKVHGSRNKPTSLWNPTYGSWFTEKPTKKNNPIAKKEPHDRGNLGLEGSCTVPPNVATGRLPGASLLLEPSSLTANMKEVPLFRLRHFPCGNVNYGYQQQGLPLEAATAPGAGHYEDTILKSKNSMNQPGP
Assay [3] shares this target. Put plainly: Inhibition of ALK at 4 uM by mobility shift assay. The procedure, abridged:
(§1)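 Tyrosine kinase panel run by a contract lab. Each enzyme was incubated with 1 mM ATP and 1 µM of its appropriate peptide substrate, and the product was then read by mobility shift.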
Target sequence in this assay (Q9UM73 19-1620 limits assumed): as the sequence (Q9UM73 19-1620 limits assumed) above

The target of assay [4] is Platelet-derived growth factor receptor alpha (Homo sapiens) (UniProt P16234). Put plainly: Inhibition of PDGFRa at 4 uM by mobility shift assay. The procedure, abridged: as §1
A short description of assay [5]: Inhibition of NPM1/ALK at 4 uM by mobility shift assay. In a few lines:
as §1

Assay [6] deals with Angiopoietin-1 receptor (Homo sapiens) (UniProt Q02763). Put plainly: Inhibition of TIE2 at 4 uM by mobility shift assay. In a few lines:
as §1

Assay [7] has as its target High affinity nerve growth factor receptor (Homo sapiens) (UniProt P04629). Put plainly: Inhibition of TRKA at 4 uM by mobility shift assay. In a few lines: as §1
The target in assay [8] is Tyrosine-protein kinase JAK3 (Homo sapiens) (UniProt P52333). Put plainly: Inhibition of JAK3 at 4 uM by mobility shift assay. The procedure, abridged:
as §1

The target in assay [9] is Proto-oncogene tyrosine-protein kinase Src (Homo sapiens) (UniProt P12931). The experiment in a line: Inhibition of SRC at 4 uM by mobility shift assay. In a few lines: as §1
Assay [10] has as its target Epidermal growth factor receptor (Homo sapiens) (UniProt P00533). The experiment in a line: Inhibition of EGFR at 4 uM by mobility shift assay. The procedure, abridged:
as §1

In assay [11] the target is Hepatocyte growth factor receptor (Homo sapiens) (UniProt P08581). The experiment in a line: Inhibition of MET at 4 uM by mobility shift assay. The procedure, abridged:
as §1

The target in assay [12] is Insulin-like growth factor 1 receptor (Homo sapiens) (UniProt P08069). Put plainly: Inhibition of IGF-1R at 4 uM by mobility shift assay. The procedure, abridged: as §1
Assay [13] has as its target T1, ALK tyrosine kinase receptor. The experiment in a line: Inhibition of EML4-ALK at 4 uM by mobility shift assay. In a few lines: as §1
Target sequence in this assay (Q9UM73 19-1620 limits assumed): as above
Assay [14] has as its target Vascular endothelial growth factor receptor 2 (Homo sapiens) (UniProt P35968). Put plainly: Inhibition of KDR at 4 uM by mobility shift assay. In a few lines:
as §1

In assay [15] the target is Ephrin type-A receptor 2 (Homo sapiens) (UniProt P29317). Put plainly: Inhibition of EPHA2 at 4 uM by mobility shift assay. The procedure, abridged:
as §1

In assay [16] the target is Tyrosine-protein kinase ABL1 (Homo sapiens) (UniProt P00519). The experiment in a line: Inhibition of ABL at 4 uM by mobility shift assay. The procedure, abridged:
as §1

The target in assay [17] is Ephrin type-B receptor 4 (Homo sapiens) (UniProt P54760). The experiment in a line: Inhibition of EPHB4 at 4 uM by mobility shift assay.
For assay [18], the target named is Protein-tyrosine kinase 2-beta (Homo sapiens) (UniProt Q14289). The experiment in a line: Inhibition of PYK2 at 4 uM by mobility shift assay. The procedure, abridged: as §1
Sequence of Protein-tyrosine kinase 2-beta (Homo sapiens) (Q14289 whole entry, looked up): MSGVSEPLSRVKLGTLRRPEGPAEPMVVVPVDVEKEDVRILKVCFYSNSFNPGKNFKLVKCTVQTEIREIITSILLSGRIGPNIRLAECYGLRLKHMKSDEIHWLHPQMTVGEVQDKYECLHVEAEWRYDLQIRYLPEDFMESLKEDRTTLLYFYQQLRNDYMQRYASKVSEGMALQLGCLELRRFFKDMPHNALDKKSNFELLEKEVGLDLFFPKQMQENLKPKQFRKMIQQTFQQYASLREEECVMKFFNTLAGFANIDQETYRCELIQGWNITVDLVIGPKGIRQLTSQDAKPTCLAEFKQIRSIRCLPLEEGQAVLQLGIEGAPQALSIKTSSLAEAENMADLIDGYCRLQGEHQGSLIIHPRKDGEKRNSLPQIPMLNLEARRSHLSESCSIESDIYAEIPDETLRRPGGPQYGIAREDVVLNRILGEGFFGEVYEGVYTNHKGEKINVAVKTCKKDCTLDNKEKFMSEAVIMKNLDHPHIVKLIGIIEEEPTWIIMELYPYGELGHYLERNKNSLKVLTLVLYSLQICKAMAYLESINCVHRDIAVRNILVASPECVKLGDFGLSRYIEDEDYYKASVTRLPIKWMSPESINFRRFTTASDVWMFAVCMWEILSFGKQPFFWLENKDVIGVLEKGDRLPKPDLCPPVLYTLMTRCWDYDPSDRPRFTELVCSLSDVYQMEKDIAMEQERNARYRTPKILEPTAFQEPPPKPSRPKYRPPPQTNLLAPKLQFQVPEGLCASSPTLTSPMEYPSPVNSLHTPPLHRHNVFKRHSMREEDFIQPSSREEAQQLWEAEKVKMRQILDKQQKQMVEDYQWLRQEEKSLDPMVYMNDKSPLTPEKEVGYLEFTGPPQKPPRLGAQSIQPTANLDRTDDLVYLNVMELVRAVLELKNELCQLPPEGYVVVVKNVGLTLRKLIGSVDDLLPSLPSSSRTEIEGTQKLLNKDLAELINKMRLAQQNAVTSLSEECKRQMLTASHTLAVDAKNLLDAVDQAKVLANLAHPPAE
Assay [19] addresses Tyrosine-protein kinase SYK (Homo sapiens) (UniProt P43405). Put plainly: Inhibition of SYK at 4 uM by mobility shift assay. The procedure, abridged:
as §1

In assay [20] the target is Insulin receptor (Homo sapiens) (UniProt P06213). Put plainly: Inhibition of INSR at 4 uM by mobility shift assay. In a few lines:
as §1

Assay [21] has as its target Receptor-type tyrosine-protein kinase FLT3 (Homo sapiens) (UniProt P36888). Put plainly: Inhibition of FLT3 at 4 uM by mobility shift assay. In a few lines:
as §1

Assay [22] addresses Tyrosine-protein kinase receptor TYRO3 (Homo sapiens) (UniProt Q06418). Put plainly: Inhibition of TYRO3 at 4 uM by mobility shift assay. The procedure, abridged:
as §1

Assay [23] addresses Tyrosine-protein kinase Lck (Homo sapiens) (UniProt P06239). Put plainly: Inhibition of LCK at 4 uM by mobility shift assay. In a few lines: as §1
The target of assay [24] is Tyrosine-protein kinase CSK (Homo sapiens) (UniProt P41240). The experiment in a line: Inhibition of CSK at 4 uM by mobility shift assay. The procedure, abridged: as §1
The target of assay [25] is Tyrosine-protein kinase ITK/TSK (Homo sapiens) (UniProt Q08881). Put plainly: Inhibition of ITK at 4 uM by mobility shift assay. In a few lines: as §1
The target in assay [26] is Fibroblast growth factor receptor 1 (Homo sapiens) (UniProt P11362). Put plainly: Inhibition of FGFR1 at 4 uM by mobility shift assay. The procedure, abridged: as §1
Sequence of Fibroblast growth factor receptor 1 (Homo sapiens) (P11362 22-822 limits assumed): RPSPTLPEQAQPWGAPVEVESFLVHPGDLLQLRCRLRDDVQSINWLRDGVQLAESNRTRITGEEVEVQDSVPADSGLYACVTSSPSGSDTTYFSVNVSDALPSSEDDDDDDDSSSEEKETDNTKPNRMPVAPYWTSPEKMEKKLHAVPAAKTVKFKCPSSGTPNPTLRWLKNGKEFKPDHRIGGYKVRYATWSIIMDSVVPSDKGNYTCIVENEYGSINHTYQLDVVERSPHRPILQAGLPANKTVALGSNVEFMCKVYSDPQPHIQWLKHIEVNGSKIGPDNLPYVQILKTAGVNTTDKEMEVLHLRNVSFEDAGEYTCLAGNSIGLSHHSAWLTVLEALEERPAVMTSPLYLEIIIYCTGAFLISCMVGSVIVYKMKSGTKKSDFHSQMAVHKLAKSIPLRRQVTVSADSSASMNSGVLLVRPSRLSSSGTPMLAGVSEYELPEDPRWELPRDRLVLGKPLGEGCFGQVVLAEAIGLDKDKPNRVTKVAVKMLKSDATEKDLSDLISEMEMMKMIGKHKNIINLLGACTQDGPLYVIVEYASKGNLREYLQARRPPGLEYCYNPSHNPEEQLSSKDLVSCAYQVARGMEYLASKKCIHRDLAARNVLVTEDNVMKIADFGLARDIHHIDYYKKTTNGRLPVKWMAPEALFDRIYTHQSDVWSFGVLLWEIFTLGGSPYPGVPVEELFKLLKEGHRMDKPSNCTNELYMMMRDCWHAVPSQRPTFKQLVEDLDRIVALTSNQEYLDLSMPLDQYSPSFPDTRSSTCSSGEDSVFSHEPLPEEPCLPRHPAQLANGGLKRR

Some results are limits rather than exact numbers.

What is called inhibition is the change of the read-out against control, counted positive when it falls. As to `Cn1cc(/C=C2\C(=O)Nc3ccccc32)c2ccccc21`, the inhibition in assay [1] was more than 50%.

What is called IC50 is the concentration at which inhibition is half-maximal. As for `Cc1cc(-c2ccc(NCCN)cc2)c(/C=C2\C(=O)Nc3ccccc32)[nH]1`, the IC50 in [2] turned out to be 149 nM. Turning to `CC(=O)COc1ccc2c(c1)O/C(=C\c1ccc([N+](=O)[O-])cc1)C2=O`, the inhibition in [1] is more than 50%.

For the compound `Oc1ccc(Nc2ncnc3ccc(Br)cc23)cc1`, the inhibition in [1] is more than 50%. In addition, the IC50 in [2] was 2850 nM. With `Oc1ccc(C2Oc3cc(O)cc(O)c3CC2O)cc1` (stereo not given), in assay [1], the inhibition was more than 50%. The same measure, in the same setting: the same measure for `COc1cc(N2CCCC2)ccc1/C=C1\C(=O)NC(=O)N(c2cccnc2)C1=O`: more than 50%; for `Oc1c2ccccc2c2c3c(cccc13)N=N2`: more than 50%. Consider `Cc1cc(-c2cccc(NCCN)c2)c(/C=C2\C(=O)Nc3ccccc32)[nH]1`, for which the 50% inhibitory concentration (IC50) in assay [2] was 89.1 nM. For the compound `Oc1ccc(-n2cccc2)cc1C(O)O`, in assay [1], the inhibition was more than 50%. Turning to `Cc1[nH]c(/C=C2\C(=O)Nc3ccc(F)cc32)c(C)c1C(=O)O`, the IC50 in assay [2] worked out at 910 nM.

With `CCc1nc(/C=C2\C(=O)Nc3ccccc32)c[nH]1`, in assay [1], the inhibition is more than 50%. Take `O=C1Nc2ccccc2/C1=C/c1c[nH]nc1-c1cccs1`: the inhibition in [1] was more than 50%. Consider `COc1cc2ncnc(Nc3ccc(O)cc3)c2cc1OC` [WHI-P131], for which the IC50 in assay [2] was found to be 2400 nM. On the same count and under the same terms, the same measure for `COc1c(OCCN2CCCCC2)cc(F)c2c(-c3ccc(O)c(Cl)c3)nc3[nH]nc(C)c3c12`: not above 99 nM. Same read-out and setting: for `Cc1ccc(NC2=NC(=O)/C(=C3\C(=O)Nc4ccccc43)S2)cc1` the value was 3750 nM; for `CN(C)S(=O)(=O)c1ccc2c(c1)/C(=C/c1cc3c([nH]1)CCCC3)C(=O)N2`, 850 nM.

Consider `Cc1[nH]c(/C=C2\C(=O)Nc3ccccc32)c(C)c1-c1ccc(NCCN)cc1`, for which, in assay [2], the IC50 worked out at 415 nM. For the compound `Cc1cc(-c2cccc(N)c2)c(/C=C2\C(=O)Nc3ccccc32)[nH]1`, the inhibition in assay [3] amounted to 97.6%; in assay [4], 56.6%; in assay [5] it was 93.8%; in assay [6] it was 14%; in assay [7], 99.4%; in assay [8], 9%. Moreover, the inhibition was 39% in assay [9]; -2.3% in assay [10]; 12.7% in [11]; 91.2% in [12]; 98.7% in assay [13]; 81.7% in assay [14]. Also, the inhibition came out at 4.9% in assay [15]; 5.1% in assay [16]; 5.1% in [17]; 86.5% in assay [18]; 58.5% in [19]; 97.2% in assay [20]. The inhibition in assay [21] was 98.1%; in [22], 100%; in assay [23], 69.8%; in assay [24], -6.5%; in [25] it was 34.2%; in assay [26] it was 62.7%. The IC50 in assay [2] was determined as 61.8 nM. Regarding `CCOC(=O)c1ccc(Nc2nc(Nc3ccc(Cl)cc3)c3nccnc3n2)cc1`, in assay [2], the IC50 was 3470 nM. As to `COc1cc(-c2nc3cc(C)ccn3c2/N=C/c2cc(Cl)ccc2O)ccc1O`, in [2], the IC50 was 2400 nM.

With `CC1CN(Cc2c(-c3cccs3)[nH]c3ncccc23)CC(C)O1` (stereo not given), in [2], the IC50 is 9290 nM. Regarding `Oc1cc(C(O)O)c2cc(Oc3ccc4nc(O)cc(C(O)O)c4c3)ccc2n1`, the inhibition in assay [1] is more than 50%.

Regarding `Cc1cc(-c2ccc(N)cc2)c(/C=C2\C(=O)Nc3ccc(N)cc32)[nH]1`, the IC50 in assay [2] was 68.3 nM. Same read-out and setting: the same measure for `O=C1Nc2ccccc2/C1=C/c1c[nH]nc1-c1ccccc1`: 1730 nM. With `O=C(OCc1cc(=O)oc2cc(O)c(O)cc12)c1cc2ccccc2cc1O`, the inhibition in [1] is more than 50%.

Take `Cc1cc(-c2ccc(N)cc2)c(/C=C2\C(=O)Nc3ccccc32)[nH]1`: in [2], the IC50 came out at 368 nM. The same measure, in the same setting: the same measure for `O=[N+]([O-])c1ccc2ncnc(Nc3ccc(O)cc3)c2c1`: 8660 nM. As to `O=C1c2c(cc(O)c(O)c2O)CCCC1O` (stereo not given), in assay [1], the inhibition is more than 50%. In the case of `CCc1nc(C)c(/C=C2\C(=O)Nc3ccccc32)[nH]1`, in assay [2], the IC50 is 1380 nM.

Turning to `Oc1ccc(Nc2nc(-c3ccccc3O)nc3ccccc23)cc1`, the IC50 in assay [2] was determined as 4240 nM. Same read-out and setting: the same measure for `COc1cc2c(-c3ccc(O)cc3)nc3[nH]nc(C)c3c2cc1OC`: not above 99 nM; for `Cc1[nH]c(/C=C2\C(=O)Nc3ccccc32)c(C)c1-c1cccc(NCCN)c1`: 604 nM. As to `NC(Cc1cc(O)c(O)cc1O)C(O)O` (stereo not given), the inhibition in assay [1] was more than 50%. As to `Cc1cc(-c2cccc(N)c2)c(/C=C2\C(=O)Nc3ccc(N)cc32)[nH]1`, in assay [2], the IC50 came to 50.8 nM. Regarding `Oc1ccccc1-c1nc(Nc2ccc(Cl)cc2)c2ccccc2n1`, the IC50 in assay [2] turned out to be 6460 nM.
